The values that follow come from ChEMBL document CHEMBL1143074, “Symplocamide A, a potent cytotoxin and chymotrypsin inhibitor from the marine Cyanobacterium Symploca sp” (J Nat Prod, 2008).

Experiment [1] can be described thus: Inhibition of trypsin at 10 uM.
Experiment [2] in a line: Inhibition of chymotrypsin. A digest of the protocol:
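Spectrophotometric assay: 0.0025 mg/mL chymotrypsin (0.0086 U) with 0.53 mM BTEE in 38 mM Tris-HCl pH 7.8, 53 mM CaCl2, 0.5 mM HCl and 32% MeOH at 25 °C. Inhibitor (from MeOH dilutions, final 6.25 × 10-5 to 7.5 × 10^-9 M) was equilibrated with substrate before enzyme addition. Absorbance at 256 nm was followed for 5 min, and the 0.5–1.5 min interval was analyzed.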

The source made the active and inactive calls. The calls are words filed in the database; no cut-off is given here.

`CC[C@H](C)[C@@H]1NC(=O)[C@H](Cc2ccc(O)cc2)N(C)C(=O)[C@H]([C@@H](C)CC)N2C(=O)C(CCC2O)NC(=O)[C@H](CC(C)C)NC(=O)[C@@H]2C(OC1=O)C(C)CN2C(=O)[C@H](CCC(N)=O)NC(C)=O` (stereo in doubt; form 1): the outcome in experiment [1] was inactive. `CC[C@H](C)[C@@H]1NC(=O)[C@H](Cc2ccc(O)cc2)N(C)C(=O)[C@H]([C@@H](C)CC)N2C(=O)C(CCC2O)NC(=O)[C@H](CC(C)C)NC(=O)[C@@H]2C(OC1=O)C(C)CN2C(=O)[C@H](CCC(N)=O)NC(C)=O` (stereo in doubt; form 1) [NOSTOPEPTIN B] displayed an IC50 in experiment [2] of 1.73 µM. `CC(=O)N[C@@H](CCC(N)=O)C(=O)N[C@@H]1C(=O)N[C@@H](CC(C)C)C(=O)N[C@H]2CC[C@@H](O)N(C2=O)[C@@H](Cc2ccccc2)C(=O)N(C)[C@@H](Cc2ccc(O)c(Cl)c2)C(=O)N[C@@H](C(C)C)C(=O)O[C@H]1C` [CYANOPEPTOLIN 954] showed a concentration for half-maximal inhibition (IC50) in experiment [2] of 0.04 µM. The outcome in experiment [1] was inactive. Taken in the same sequence, the figures for `CCCCCC(=O)N[C@@H](CC(=O)O)C(=O)N[C@@H]1C(=O)N[C@@H](Cc2ccc(O)cc2)C(=O)N[C@H]2CC[C@@H](O)N(C2=O)[C@@H](CC(C)C)C(=O)N(C)[C@@H](Cc2ccccc2)C(=O)N[C@@H](C(C)C)C(=O)O[C@@H]1C` [CYANOPEPTOLIN 963A] were 0.9 µM and “inactive”. In turn, `CC(C)C[C@@H]1NC(=O)[C@@H](NC(=O)[C@@H](NC(=O)[C@H](C)NC(=O)[C@H](CCCc2ccc(O)cc2)NC(=O)[C@H](O)CO)C(C)C)[C@@H](C)OC(=O)[C@H](C(C)C)NC(=O)[C@H](Cc2ccc(O)c(Br)c2)N(C)C(=O)[C@H]([C@@H](C)O)N2C(=O)[C@H](CC[C@H]2O)NC1=O` [LARGAMIDE D] displayed an IC50 in experiment [2] of 10 µM. Further, the outcome in experiment [1] was inactive. `C/C=C1\NC(=O)[C@@H](NC(=O)[C@H](CCc2ccc(O)cc2)NC(=O)[C@H](C)NC(=O)[C@H](O)COS(=O)(=O)O)[C@@H](C)OC(=O)[C@H](C(C)C)NC(=O)[C@H](Cc2ccc(O)cc2)N(C)C(=O)[C@H](Cc2ccccc2)N2C(=O)[C@H](CC[C@H]2O)NC1=O` [LYNGBYASTATIN 4]: the outcome in experiment [1] was inactive. Consider `CC[C@H](C)[C@@H]1NC(=O)[C@H](Cc2ccc(O)cc2)N(C)C(=O)[C@H](Cc2ccccc2)N2C(=O)[C@H](CC[C@H]2O)NC(=O)[C@H](Cc2ccccc2)NC(=O)[C@@H](NC(=O)[C@@H](O)COP(=O)(O)O)[C@@H](C)OC1=O` [MICROPEPTIN T 20], for which half-maximal inhibition in experiment [2] (IC50) was put at 0.0025 µM. Same read-out and setting: the result for `CC[C@@H](C)[C@@H]1NC(=O)[C@H](Cc2ccc(OC)cc2)N(C)C(=O)[C@H]([C@@H](C)CC)N2C(=O)[C@H](CC[C@H]2O)NC(=O)[C@H](CCc2ccc(OC)cc2)NC(=O)[C@@H](NC(=O)[C@H](CCc2ccc(O)cc2)NC(=O)[C@@H](COS(=O)(=O)O)OC)[C@@H](C)OC1=O` [OSCILLAPEPTIN B] reads 1.78 µM; that for `CC[C@@H](C)[C@@H]1NC(=O)[C@H](Cc2ccccc2)N(C)C(=O)[C@H]([C@@H](C)CC)N2C(=O)[C@H](CC[C@H]2OC)NC(=O)[C@H](CC2C=CC(O)C=C2)NC(=O)[C@@H](NC(=O)[C@@H](CCc2ccc(O)cc2)NC(=O)[C@@H](CO)OC)[C@@H](C)OC1=O` (some centres undefined) [OSCILLAPEPTIN C], 2.82 µM; that for `CC[C@H](C)[C@@H]1NC(=O)[C@H](Cc2ccccc2)N(C)C(=O)[C@H]([C@@H](C)CC)N2C(=O)[C@H](CC[C@H]2O)NC(=O)[C@H](C[C@H]2C=C[C@H](O)CC2)NC(=O)[C@@H](NC(=O)[C@H](CCc2ccc(O)cc2)NC(=O)[C@@H](COS(=O)(=O)O)OC)[C@@H](C)OC1=O` [OSCILLAPEPTIN D], 1.95 µM. Same read-out and setting: then `CC[C@@H](C)[C@@H]1NC(=O)[C@H](Cc2ccccc2)N(C)C(=O)[C@H]([C@@H](C)CC)N2C(=O)[C@H](CC[C@H]2O)NC(=O)[C@H](CCc2ccc(O)cc2)NC(=O)[C@@H](NC(=O)[C@@H](CCc2ccc(O)cc2)NC(=O)[C@@H](COS(=O)(=O)O)OC)[C@@H](C)OC1=O` [OSCILLAPEPTIN E], with 2.64 µM.

One may read the IC50 as the midpoint of a concentration-inhibition curve.
